Test results from publication PMC6357737 (Science Advances, 2019).
Each block holds one compound with its values, some of them ahead of it.

What was measured:
Bmal1-dLuc U2OS cells = test: Cell-based circadian assay, Bmal1-dLuc reporter; design: species or system human
How it was run: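 Stable U2OS Bmal1-dLuc cells were seeded at 3000 per well in DMEM/10% FBS. After 2 days, B27/HEPES explant medium with 0.2 or 1 mM luciferin (pH 7.2) was added, plus compound (final 0.7% DMSO). Luminescence was read every 100 min for 5 days, first day excluded. Period came from curve fitting; intensity was averaged over the run; n = 4. LogEC50 was from sigmoidal fits of threefold 12-point series.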

Caki-2 = test: Proliferation assay of RCC line Caki-2; format: cell-based, human; conditions: Caki-2, 2 days
How it was run: (§1)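 Lines were kept in RPMI-1640/10% FBS and plated 1 day before treatment. Seeding per well: Caki-2 and A704 at 2.0 × 10^4; 786-O, A498, 769-P and ACHN at 1.0 × 10^4; RCC4+vec at 0.7 × 10^4; RCC4+VHL at 0.8 × 10^4. Two days after dosing, cells were stained with Hoechst 33342 (2 μg/ml, 1 h) and counted by imaging.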

A704 = test: Proliferation assay of RCC line A704; format: cell-based, human; conditions: A704, 2 days
How it was run: as §1

ACHN = test: Proliferation assay of RCC line ACHN; format: cell-based, human; conditions: 2 days
How it was run: as §1

Per2-dLuc U2OS cells = test: Cell-based circadian assay, Per2-dLuc reporter; design: species or system human
[1] = test system: cells differentiated from Per2::LucSV knock-in ES cells; test: Circadian assay in differentiated ES cells; format: cell-based, mouse
How it was run: (§2)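 ES cells were kept on feeder fibroblasts; Per2 was disrupted by CRISPR-Cas9 in Bmal1-Luc ES cells. Embryoid bodies formed over 2 days in low-attachment wells, then grew 26 days on gelatin. On day 28, cells got 100 nM dexamethasone for 1 h, then 0.2 mM luciferin with compound. Luminescence was integrated 1 min every 20 min; period came from sine-wave fitting. Replicates: Per2::LucSV n = 4; Per2 knockout versus wild-type n = 3 to 4.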

[2] = test system: lung explants from Per2::Luc mice; test: Circadian rhythms in lung explants; format: cell-based, mouse
How it was run: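 Lung pieces from Per2::Luc knock-in mice were cultured in luciferin-containing explant medium with compound (final 0.24% DMSO). Luminescence was recorded every 30 min for 5 days, excluding the first day. Period was derived by curve fitting.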

CK2 [3] = target: CK2 (Homo sapiens, UniProt P68400); test: biochemical
Sequence of CK2 (Homo sapiens, UniProt P68400) (P68400 whole entry): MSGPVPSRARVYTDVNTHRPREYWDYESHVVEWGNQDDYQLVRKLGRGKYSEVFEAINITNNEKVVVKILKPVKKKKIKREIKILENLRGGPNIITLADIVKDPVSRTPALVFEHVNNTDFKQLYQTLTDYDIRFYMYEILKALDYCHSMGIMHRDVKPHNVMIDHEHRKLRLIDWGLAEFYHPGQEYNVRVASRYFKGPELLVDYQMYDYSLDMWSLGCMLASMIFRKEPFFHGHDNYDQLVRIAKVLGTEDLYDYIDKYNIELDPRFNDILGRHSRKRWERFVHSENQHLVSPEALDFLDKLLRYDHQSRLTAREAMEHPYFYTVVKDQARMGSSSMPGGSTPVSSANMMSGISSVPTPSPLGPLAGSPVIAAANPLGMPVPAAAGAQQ
Sequence of CK2 (Homo sapiens, UniProt P68400) (P67870 whole entry partner): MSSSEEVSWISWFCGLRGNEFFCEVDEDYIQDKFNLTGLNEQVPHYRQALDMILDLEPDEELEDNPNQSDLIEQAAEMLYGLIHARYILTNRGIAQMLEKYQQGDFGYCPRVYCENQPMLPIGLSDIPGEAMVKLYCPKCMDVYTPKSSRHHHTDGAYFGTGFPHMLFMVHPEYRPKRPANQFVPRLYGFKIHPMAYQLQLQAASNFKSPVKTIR

PIM2 = PIM2 (Homo sapiens, UniProt Q9P1W9); test: In vitro PIM2 kinase assay; format: biochemical
Sequence of PIM2 (Q9P1W9 whole entry): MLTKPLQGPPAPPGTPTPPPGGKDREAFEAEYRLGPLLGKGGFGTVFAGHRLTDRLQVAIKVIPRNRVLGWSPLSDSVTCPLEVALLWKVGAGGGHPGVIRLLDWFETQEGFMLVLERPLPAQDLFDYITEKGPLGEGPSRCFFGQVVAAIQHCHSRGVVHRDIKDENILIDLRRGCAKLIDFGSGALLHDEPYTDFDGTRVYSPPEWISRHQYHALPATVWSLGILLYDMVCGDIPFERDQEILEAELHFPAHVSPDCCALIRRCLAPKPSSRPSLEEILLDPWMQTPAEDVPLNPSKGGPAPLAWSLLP
How it was run: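 Kinase-Glo assay measuring remaining ATP. Compound was added (final 5% DMSO) and reactions were started with ATP (final 3 μM). PIM2 ran at 30°C for 3 h. The CK2 comparator used CK2 (1.5 ng/μl) with 50 μM substrate peptide in 40 mM tris, 10 mM MgCl2, 0.5 mM DTT, 150 mM NaCl, pH 7.5, at 37°C for 1.5 h.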

CLK2 = CLK2 (Homo sapiens, UniProt P49760); test: In vitro CLK2 kinase assay; format: biochemical
Sequence of CLK2 (P49760 whole entry): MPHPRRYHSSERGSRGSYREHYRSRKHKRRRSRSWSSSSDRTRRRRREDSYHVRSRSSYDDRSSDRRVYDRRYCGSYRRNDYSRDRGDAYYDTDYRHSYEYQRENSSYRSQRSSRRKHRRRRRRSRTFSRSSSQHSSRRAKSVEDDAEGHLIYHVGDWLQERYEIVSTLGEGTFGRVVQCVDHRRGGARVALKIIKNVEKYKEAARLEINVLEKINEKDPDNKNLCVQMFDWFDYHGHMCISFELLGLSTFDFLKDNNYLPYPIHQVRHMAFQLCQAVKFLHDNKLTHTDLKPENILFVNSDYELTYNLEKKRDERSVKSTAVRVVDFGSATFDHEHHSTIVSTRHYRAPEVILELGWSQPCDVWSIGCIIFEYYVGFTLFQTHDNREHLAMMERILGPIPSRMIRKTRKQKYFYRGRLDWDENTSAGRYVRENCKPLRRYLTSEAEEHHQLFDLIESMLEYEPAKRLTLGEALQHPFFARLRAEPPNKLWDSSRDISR

CKIδ = CKIδ (Homo sapiens, UniProt P48730); test: In vitro CKIδ kinase assay; format: biochemical
Sequence of CKIδ (P48730 whole entry, species assumed): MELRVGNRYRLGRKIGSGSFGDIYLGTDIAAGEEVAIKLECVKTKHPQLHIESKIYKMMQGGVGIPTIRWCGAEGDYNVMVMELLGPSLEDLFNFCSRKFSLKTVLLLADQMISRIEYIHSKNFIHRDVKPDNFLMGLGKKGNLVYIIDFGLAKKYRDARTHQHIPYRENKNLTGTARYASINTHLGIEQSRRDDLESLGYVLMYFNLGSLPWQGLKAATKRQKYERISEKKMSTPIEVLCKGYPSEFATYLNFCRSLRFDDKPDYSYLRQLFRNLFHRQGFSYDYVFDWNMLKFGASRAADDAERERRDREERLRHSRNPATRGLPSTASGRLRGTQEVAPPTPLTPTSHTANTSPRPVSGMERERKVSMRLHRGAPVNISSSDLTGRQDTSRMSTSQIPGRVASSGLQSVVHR

CKIα = CKIα (Homo sapiens, UniProt P48729); test: In vitro CKIα kinase assay; format: biochemical
Sequence of CKIα (P48729 whole entry, species assumed): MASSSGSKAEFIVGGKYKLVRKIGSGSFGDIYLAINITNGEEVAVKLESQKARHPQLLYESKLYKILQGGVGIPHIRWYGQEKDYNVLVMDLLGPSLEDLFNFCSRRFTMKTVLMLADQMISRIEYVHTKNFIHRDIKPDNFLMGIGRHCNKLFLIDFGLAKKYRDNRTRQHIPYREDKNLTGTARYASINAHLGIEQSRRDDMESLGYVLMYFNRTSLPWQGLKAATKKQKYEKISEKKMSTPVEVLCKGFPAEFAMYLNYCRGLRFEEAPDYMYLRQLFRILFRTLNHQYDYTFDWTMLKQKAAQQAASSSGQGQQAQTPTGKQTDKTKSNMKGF

CRY1 = CRY1 (Mus musculus, UniProt P97784); test: CRY1 degradation assay; format: cell-based; conditions: CRY1-LUC HEK293 cells, 24 h
Sequence of CRY1 (P97784 whole entry): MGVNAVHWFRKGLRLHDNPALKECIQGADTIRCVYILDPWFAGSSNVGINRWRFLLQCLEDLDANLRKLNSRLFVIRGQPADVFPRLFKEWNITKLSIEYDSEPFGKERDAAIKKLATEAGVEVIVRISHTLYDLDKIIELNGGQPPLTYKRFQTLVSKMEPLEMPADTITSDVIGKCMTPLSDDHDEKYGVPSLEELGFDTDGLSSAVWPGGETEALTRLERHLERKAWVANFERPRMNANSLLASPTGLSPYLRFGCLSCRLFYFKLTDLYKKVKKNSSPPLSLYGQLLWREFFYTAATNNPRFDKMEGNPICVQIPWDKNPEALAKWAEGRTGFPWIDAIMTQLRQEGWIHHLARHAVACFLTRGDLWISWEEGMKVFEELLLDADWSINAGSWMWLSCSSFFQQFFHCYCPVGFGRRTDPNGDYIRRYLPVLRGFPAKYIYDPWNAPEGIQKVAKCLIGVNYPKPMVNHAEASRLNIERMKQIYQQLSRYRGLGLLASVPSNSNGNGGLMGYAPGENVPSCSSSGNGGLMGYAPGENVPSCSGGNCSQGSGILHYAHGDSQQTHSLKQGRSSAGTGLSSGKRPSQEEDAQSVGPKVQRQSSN

GSK-3β = GSK-3β (Homo sapiens, UniProt P49841); test: Kinase profiling; format: biochemical; conditions: 5 μM
Sequence of GSK-3β (P49841 whole entry): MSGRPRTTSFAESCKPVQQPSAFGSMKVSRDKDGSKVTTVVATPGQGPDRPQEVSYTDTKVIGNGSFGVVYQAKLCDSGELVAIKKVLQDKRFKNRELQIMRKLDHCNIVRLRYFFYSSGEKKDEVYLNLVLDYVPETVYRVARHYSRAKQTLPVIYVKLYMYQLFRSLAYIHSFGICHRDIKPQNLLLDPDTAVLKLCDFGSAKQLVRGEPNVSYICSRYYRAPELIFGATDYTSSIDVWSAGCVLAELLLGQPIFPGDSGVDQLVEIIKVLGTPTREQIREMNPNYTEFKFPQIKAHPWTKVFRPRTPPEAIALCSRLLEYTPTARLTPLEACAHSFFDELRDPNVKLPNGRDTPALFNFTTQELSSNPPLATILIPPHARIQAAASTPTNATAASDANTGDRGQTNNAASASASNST

[4] = test system: 59 kinases from a variety of classes; test: Kinase profiling, panel of 60 kinases; format: biochemical; conditions: 5 μM
CK2 [5] = target: T1, CK2 (Homo sapiens, UniProt P19784+P68400); test: Cellular CK2 activity, anti-phospho CK2 substrate immunoblot, HEK293T; format: cell-based; conditions: HEK293T cells, 24 hours, various concentrations
T1 sequence (P68400 whole entry): as the sequence (P68400 whole entry) above
T1 sequence (P19784 whole entry): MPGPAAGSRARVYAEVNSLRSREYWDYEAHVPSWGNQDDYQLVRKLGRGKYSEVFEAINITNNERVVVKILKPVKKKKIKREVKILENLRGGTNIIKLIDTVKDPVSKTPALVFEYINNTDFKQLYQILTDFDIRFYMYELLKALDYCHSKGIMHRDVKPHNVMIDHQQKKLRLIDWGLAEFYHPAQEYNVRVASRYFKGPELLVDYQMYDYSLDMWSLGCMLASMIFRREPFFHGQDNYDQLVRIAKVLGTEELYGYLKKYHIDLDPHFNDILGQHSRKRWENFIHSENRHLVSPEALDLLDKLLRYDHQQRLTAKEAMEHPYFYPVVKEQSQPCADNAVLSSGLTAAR
T1 sequence (P67870 whole entry partner): as the sequence (P67870 whole entry partner) above

CK2 [6] = target: T1, CK2; test: Cellular CK2 activity, anti-phospho CK2 substrate immunoblot, U2OS; format: cell-based; conditions: U2OS cells, 24 hours, concentrations similar to those that affected circadian period
PKA (protein kinase A) = test: Anti-phospho PKA substrate immunoblot, HEK293T; format: cell-based, human; conditions: HEK293T cells, 24 hours
How it was run: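 HEK293T cells exposed to a range of test compound concentrations for 24 hours. Lysates were immunoblotted with anti-phospho CK2 substrate antibody, then the membrane was reprobed with anti-phospho PKA substrate and anti-β-actin antibodies.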

PER2 = test: Phosphoproteomics of Flag-tagged PER2 in HEK293T cells; format: cell-based, mouse; conditions: full-length PER2, 8 μM, 24 h (table S1)
How it was run: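 HEK293T cells were reverse-transfected (Lipofectamine 2000) with C-terminal 3XFlag-tagged mouse PER2 plus CK2α. After 24 h, they received 0 or 8 μM compound for 24 h. Lysis was in 1% NP-40 buffer (pH 8.0) with phosphatase inhibitors, followed by anti-Flag immunoprecipitation and LC-MS/MS after four-protease digestion. Phosphorylation was expressed as phosphopeptide/total peptide spectra, and the effect as the treated/control ratio.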

BMAL1 S90 = BMAL1 S90 phosphorylation immunoblot in NIH-3T3 cells; format: cell-based, mouse; conditions: 10 μM, different times
How it was run: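 NIH-3T3 cells were exposed to 10 μM test compound for varying times. Lysates were immunoprecipitated with anti-BMAL1 antibody, then immunoblotted with anti-P-BMAL1-S90 and anti-BMAL1 antibodies. Protein was quantified by Bradford.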

[7] = test system: Per2 knockout cells differentiated from ES cells; test: Circadian assay in Per2 knockout cells differentiated from Bmal1-Luc ES cells; format: cell-based, mouse
How it was run: as §2

A498 = test: Proliferation assay of RCC line A498; format: cell-based, human; conditions: A498, 2 days
How it was run: as §1

769-P = test: Proliferation assay of RCC line 769-P; format: cell-based, human; conditions: 2 days
How it was run: as §1

786-O = test: Proliferation assay of RCC line 786-O; format: cell-based, human; conditions: 2 days
How it was run: as §1

RCC4+vec = test: Proliferation assay of RCC line RCC4+vec; format: cell-based, human; conditions: 2 days
How it was run: as §1

RCC4+VHL = test: Proliferation assay of RCC line RCC4+VHL; format: cell-based, human; conditions: 2 days
How it was run: as §1

MLL-AF9 leukemia cells = test: Proliferation assay of MLL-AF9 leukemia cells; format: cell-based; conditions: mouse MLL-AF9 leukemia cells, 2 days
How it was run: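 GFP-positive MLL-AF9 leukemia cells were taken from leukemic mouse bone marrow and kept in IMDM/10% FBS with SCF 20 ng/ml and mIL-3, mIL-6 and GM-CSF at 10 ng/ml each. Cells were plated at 2.0 × 10^4 per well with compound, incubated at 37°C for 2 days, then counted by flow cytometry.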

[8] = test system: LSK hematopoietic progenitor cells; test: Proliferation assay of LSK hematopoietic progenitor cells; format: cell-based, mouse; conditions: LSK hematopoietic progenitor cells (normal counterpart), 2 days
How it was run: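 LSK progenitors were maintained in StemSpan with SCF and TPO (100 ng/ml each). Cells were plated at 1.0 × 10^4 per well with compound, held at 37°C for 2 days, then counted by flow cytometry.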

OCI-AML3 = test: Proliferation assay of OCI-AML3 cells; format: cell-based, human; conditions: OCI-AML3, 4 days
How it was run: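 OCI-AML3 cells were kept in MEM alpha/20% FBS, plated at 1.0 × 10^4 per well with compound, and incubated at 37°C for 4 days. Viability was read with Cell Counting Kit-8.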

[9] = test system: MLL-AF9 tissues (spleen and bone marrow explants); format: cell-based, mouse; conditions: MLL-AF9 tissues relative to the control
How it was run: (§3)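 Explants: spleen and bone marrow from transplant mice. MLL-AF9 leukemia cells derived from Per2::Luc bone marrow were serially transplanted into nonreporter C57BL/6J mice. Controls were C57BL/6J recipients of Per2::Luc bone marrow, used 3 months later. Tissue was cultured in luciferin explant medium with compound (0.24% DMSO final). Luminescence was read every 30 min for 5 days, first day excluded. Period was curve-fitted; intensity was averaged over the run. MLL-AF9 n = 11; control n = 10 to 20.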

[10] = test system: control spleen and bone marrow explants; test: Per2::Luc rhythms in control spleen and bone marrow explants; format: cell-based, mouse
How it was run: as §3

[11] = target: recombinant CK2 (α2β2 tetramer) (Homo sapiens, UniProt P68400); format: binding; conditions: recombinant CK2, agarose-conjugated GO457, immunoblot
Sequence of recombinant CK2 (α2β2 tetramer) (P68400 whole entry): as the sequence (P68400 whole entry) above
Sequence of recombinant CK2 (α2β2 tetramer) (P67870 whole entry partner): as the sequence (P67870 whole entry partner) above

[12] = test system: CK2α (CSNK2A1), CK2α′ (CSNK2A2), CK2β (CSNK2B), and GSK-3β (GSK3B); format: binding, human; conditions: U2OS cell lysate, 50 μM free compound
How it was run: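 Unsynchronized confluent U2OS cells (1.6 × 10^8) were Dounce-homogenized in MOPS/EGTA/MgCl2/DTT buffer (pH 7.2) and sonicated. NP-40 was added to 0.5%, and the extract was cleared at 14,000g. Halves were preincubated with 0 or 50 μM free compound (0.5% DMSO) at 4°C for 30 min, then with the agarose-conjugated probe for 1 h. Bound proteins were in-gel digested for nanoLC-MS/MS; two independent experiments.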

SMILES: O=C(O)c1ccc2c(c1)nc(Nc1cccc(Cl)c1)c1ccncc12 [CX-4945, reference compound]
- Effect on luminescence (reporter signal intensity) (Bmal1-dLuc U2OS cells; vs DMSO control): severe reduction in luminescence
- Cell growth (Caki-2): inhibited growth
- Cell growth (A704): less of an effect
- Cell growth (ACHN): less of an effect

SMILES: CN(C)c1nc2c(Br)c(Br)c(Br)c(Br)c2[nH]1 [DMAT, reference compound]
- Effect on luminescence (reporter signal intensity) (Bmal1-dLuc U2OS cells; vs DMSO control): severe reduction in luminescence

- IC50 (CK2 [3]): 7 nM
- IC50 (PIM2): 13 µM
- IC50 ratio against CK2 over PIM family kinase (PIM2) (PIM2; PIM2 IC50 relative to CK2 IC50): > 1000
- IC50 (CLK2): > 50 µM
- Effect on CKIδ activity in vitro (CKIδ): minor effects
- Effect on CKIα activity in vitro (CKIα): minor effects
- CRY1 stabilization in cell-based degradation assay (CRY1): no stabilization of CRY1
- Effect on GSK-3β activity (GSK-3β): minor effect
- Effect on the activity of 59 kinases [4]: only a moderate or minor effect
- Cellular CK2 activity (anti-phospho CK2 substrate antibody) (CK2 [6]): Inhibition of cellular CK2 activity
- Signal of anti-phospho PKA substrate antibody (PKA (protein kinase A)): not affected by GO289
SMILES: COc1cc(/C=N/n2c(SC)nnc2-c2ccccc2)c(Br)cc1O [GO289]
- Effect on circadian period (Bmal1-dLuc U2OS cells): dose-dependent lengthening of circadian period
- Effect on luminescence (reporter signal intensity) (Bmal1-dLuc U2OS cells; vs DMSO control): little effect on luminescence
- Lengthening of circadian period (Bmal1-dLuc U2OS cells; vs DMSO control): more than 12 hours
- Effect on circadian period (Per2-dLuc U2OS cells): dose-dependent lengthening of circadian period
- Effect on circadian period [1]: lengthened periods
- Effect on circadian period [2]: lengthened periods
- Phosphorylation of CK2 substrates (anti-phospho CK2 substrate antibody) (CK2 [5]): reduced by GO289 in a dose-dependent manner
- Phosphorylation of PER2 T12/S13 and S53 (previously reported CK2 sites) (PER2): either unchanged or up-regulated
- BMAL1 S90 phosphorylation (immunoblot) (BMAL1 S90): down-regulation
- Period lengthening of Bmal1-Luc rhythms in Per2 knockout vs wild-type cells [7]: slightly enhanced
- Cell growth (Caki-2): strongly inhibited
- Cell growth (A498): strongly inhibited
- Cell growth (769-P): strongly inhibited
- Cell growth (786-O): less affected
- Cell growth (RCC4+vec): less affected
- Cell growth (RCC4+VHL): less affected
- Cell growth (A704): less affected
- Cell growth (ACHN): less affected
- Cell growth (MLL-AF9 leukemia cells): significantly reduced growth
- Cell growth [8]: much less affected
- Cell growth (OCI-AML3): sensitive to GO289
- Luminescence intensity of Per2::Luc reporter [9]: severe reduction in luminescence
- Effect on circadian period [10]: lengthened circadian period
- Competition of CK2 interaction with affinity probe [11]: blocked by increasing concentrations of free GO289
- Competition of protein interactions with affinity probe [12]: blocked by free GO289

SMILES: Cc1cc2sc(NC(=O)Cc3ccccc3)nc2cc1Cl [LH846, reference compound]
- Phosphorylation of CK2 substrates (anti-phospho CK2 substrate antibody) (CK2 [5]): neither the CKIδ inhibitor LH846 nor the GSK-3 inhibitor CHIR-99021 altered the CK2-specific phosphorylation pattern

- CK2 inhibitory activity in vitro (CK2 [3]; in vitro CK2 kinase assay (fig. S5)): complete loss of CK2 inhibition
SMILES: COc1cc(/C(C)=N/n2c(SC)nnc2-c2ccccc2)c(Br)cc1O [compound 27]
